Results: ChEMBL document CHEMBL1129247, “Dihydrobenzofuran analogues of hallucinogens. 3. Models of 4-substituted (2,5-dimethoxyphenyl)alkylamine derivatives with rigidified methoxy groups” (J Med Chem, 1996)

How the values were obtained:
[1] = biological target: T1, 5-hydroxytryptamine receptor 1A (Rattus norvegicus, UniProt P19327); test: Binding affinity towards rat hippocampal 5-hydroxytryptamine 1A receptor using [3H]8-OH-DPAT as radioligand; assay type: tissue-based, Hippocampus
T1 sequence (P19327 whole entry): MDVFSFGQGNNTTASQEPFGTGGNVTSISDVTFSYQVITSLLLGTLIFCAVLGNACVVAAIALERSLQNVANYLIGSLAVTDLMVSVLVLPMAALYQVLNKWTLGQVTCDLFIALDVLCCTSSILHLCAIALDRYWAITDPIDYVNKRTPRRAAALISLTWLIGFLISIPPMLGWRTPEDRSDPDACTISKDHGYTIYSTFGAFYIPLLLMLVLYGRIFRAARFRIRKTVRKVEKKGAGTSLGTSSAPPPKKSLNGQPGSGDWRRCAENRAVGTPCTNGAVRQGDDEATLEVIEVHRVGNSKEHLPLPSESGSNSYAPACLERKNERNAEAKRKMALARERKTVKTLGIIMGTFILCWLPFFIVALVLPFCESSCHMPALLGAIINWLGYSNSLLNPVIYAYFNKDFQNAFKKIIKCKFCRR
Outline: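 Hippocampus pooled from male Sprague–Dawley rats (175–199 g), homogenised in sucrose and frozen. Membranes washed and preincubated twice at 37 °C in Tris HCl pH 7.4 with EDTA, ascorbate and pargyline. Assay: 0.75 nM [3H]-8-OH-DPAT, 200–400 μg protein, 15 min at 37 °C, GF/C filtration. Nonspecific binding: 10 μM 5-HT. Run in triplicate; expressed as Ki.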

[2] = biological target: 5-hydroxytryptamine receptor 2A (Rattus norvegicus, UniProt P14842); test: Binding affinity towards rat cortical 5-hydroxytryptamine 2A receptor using [3H]ketanserin as radioligand
Rattus norvegicus [3] = species on record: Rattus norvegicus; test: Effective dose for behavioral activity or hallucinogenic potential in drug discrimination studies in LSD(d-lysergic acid N,N-diethylamide) trained rats; assay type: functional; parameters: unit not given here
Outline: (§1)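 Male Sprague–Dawley rats (200–220 g) trained in a two-lever, FR50 food task to tell LSD tartrate (0.08 mg/kg ip) from saline. Test drugs were given ip in 0.9% saline 30 min before extinction sessions. The first lever reaching 50 presses was scored; no completion within 5 min counted as disruption.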

[4] = biological target: T2, 5-hydroxytryptamine receptor 2A (Homo sapiens, UniProt P28223); test: Agonistic activity at cloned human 5-hydroxytryptamine 2A receptor using [125I]DOI as radioligand; assay type: functional
Outline: (§2)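 AV12 hamster fibroblast membranes stably expressing the human receptor. Final buffer: 10 μM pargyline, 9.75 mM MgCl2, 0.5 mM EDTA, 0.1% Na ascorbate, 50 mM Tris HCl pH 7.4. [125I]DOI was at about 0.07–0.15 nM, with about 40 μg (2A) or 30 μg (2C) protein, for 30 min at 37 °C. Nonspecific binding: 1 μM ketanserin (2A) or 10 μM mianserin (2C). Read by filtration and gamma counting.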

[5] = biological target: T3, 5-hydroxytryptamine receptor 2B (Homo sapiens, UniProt P41595); test: Antagonistic activity at cloned human 5-hydroxytryptamine 2B receptor using [3H]rauwolscine as radioligand; assay type: functional
Outline: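 Human 5-HT2B membranes from stably transformed AV12 cells in Tris HCl pH 7.4. Competition against 2 nM [3H]rauwolscine (final), with 500 nM efaroxan to mask α2 sites, in 50 mM Tris HCl pH 7.4. Incubated 20 min at 37 °C, then filtered. Nonspecific binding with 10 μM 1-naphthylpiperazine.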

[6] = biological target: T2, 5-hydroxytryptamine receptor 2A; test: Antagonistic activity at cloned human 5-hydroxytryptamine 2A receptor using [3H]ketanserin as radioligand; assay type: functional
Outline: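 Human 5-HT2A expressed in AV12 cell membranes. The 0.8 mL assay held 50 mM Tris HCl, 100 nM prazosin to block α1 sites, 0.4–0.5 nM [3H]ketanserin and varying competitor, final pH 7.6. Incubated 15 min at 37 °C, then filtered and washed. Mianserin 3 μM defined nonspecific binding. Read by liquid scintillation.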

[7] = biological target: T3, 5-hydroxytryptamine receptor 2B; test: Agonistic activity at cloned human 5-hydroxytryptamine 2B receptor using [3H]-5-HT as radioligand; assay type: functional
Outline: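 Membranes from AV12 hamster fibroblasts stably expressing human 5-HT2B, lysed hypotonically in 50 mM Tris HCl pH 7.4. Competition against about 2 nM [3H]-5-HT (free level measured) in 50 mM Tris, 3 mM CaCl2, 10 μM pargyline, 0.1% ascorbic acid, pH 7.4. Drug dilutions spanned 6 log units. About 100-150 μg protein per tube, 15 min at 37 °C, in triplicate. Nonspecific binding with 10 μM 5-HT or 1-NP. Filtration, then scintillation counting.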

[8] = biological target: T4, 5-hydroxytryptamine receptor 2C (Homo sapiens, UniProt P28335); test: Antagonistic activity at cloned human 5-hydroxytryptamine 2C receptor using [3H]mesulergine as radioligand; assay type: functional
T4 sequence (P28335 whole entry): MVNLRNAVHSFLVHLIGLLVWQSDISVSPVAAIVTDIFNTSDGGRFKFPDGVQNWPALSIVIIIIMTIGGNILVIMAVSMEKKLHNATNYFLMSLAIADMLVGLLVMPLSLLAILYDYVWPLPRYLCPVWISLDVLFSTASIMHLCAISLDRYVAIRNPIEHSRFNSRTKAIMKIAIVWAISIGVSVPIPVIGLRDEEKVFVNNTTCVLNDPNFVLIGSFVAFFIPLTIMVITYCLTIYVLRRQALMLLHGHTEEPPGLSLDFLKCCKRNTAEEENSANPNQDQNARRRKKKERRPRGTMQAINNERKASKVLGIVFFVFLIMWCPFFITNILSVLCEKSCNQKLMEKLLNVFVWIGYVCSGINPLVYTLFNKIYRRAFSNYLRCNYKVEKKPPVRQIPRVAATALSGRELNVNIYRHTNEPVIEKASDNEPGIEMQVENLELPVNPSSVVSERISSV
Outline: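 AV12 membranes expressing human 5-HT2C. The 0.8 mL assay held 0.74–0.82 nM [3H]mesulergine, varying competitor and Tris HCl, final pH 7.6. Incubated 30 min at 37 °C, then filtered, washed and counted by liquid scintillation. Mianserin defined nonspecific binding.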

[9] = biological target: T4, 5-hydroxytryptamine receptor 2C; test: Agonistic activity at cloned human 5-hydroxytryptamine 2C receptor using [125I]DOI as radioligand; assay type: functional; outline: as §2
Rattus norvegicus [10] = species on record: Rattus norvegicus; test: Effective dose in Drug Discrimination studies in LSD(d-lysergic acid N,N-diethylamide) trained rats. No. of animals tested 15; assay type: functional; outline: as §1

Sequence of 5-hydroxytryptamine receptor 2A (Rattus norvegicus, UniProt P14842) (P14842 whole entry): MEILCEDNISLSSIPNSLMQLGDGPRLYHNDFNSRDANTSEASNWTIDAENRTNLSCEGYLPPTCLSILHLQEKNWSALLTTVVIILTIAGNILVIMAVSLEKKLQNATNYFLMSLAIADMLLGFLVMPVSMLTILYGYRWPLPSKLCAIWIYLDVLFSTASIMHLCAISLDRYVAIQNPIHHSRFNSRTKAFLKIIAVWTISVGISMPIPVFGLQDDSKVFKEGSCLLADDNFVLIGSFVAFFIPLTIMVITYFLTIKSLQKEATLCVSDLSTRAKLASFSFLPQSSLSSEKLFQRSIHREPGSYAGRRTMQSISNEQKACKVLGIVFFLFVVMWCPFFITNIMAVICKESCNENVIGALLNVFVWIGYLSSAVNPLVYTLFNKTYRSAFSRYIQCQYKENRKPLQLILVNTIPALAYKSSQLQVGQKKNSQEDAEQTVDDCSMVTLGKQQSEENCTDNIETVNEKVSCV
T3 sequence (P41595 whole entry): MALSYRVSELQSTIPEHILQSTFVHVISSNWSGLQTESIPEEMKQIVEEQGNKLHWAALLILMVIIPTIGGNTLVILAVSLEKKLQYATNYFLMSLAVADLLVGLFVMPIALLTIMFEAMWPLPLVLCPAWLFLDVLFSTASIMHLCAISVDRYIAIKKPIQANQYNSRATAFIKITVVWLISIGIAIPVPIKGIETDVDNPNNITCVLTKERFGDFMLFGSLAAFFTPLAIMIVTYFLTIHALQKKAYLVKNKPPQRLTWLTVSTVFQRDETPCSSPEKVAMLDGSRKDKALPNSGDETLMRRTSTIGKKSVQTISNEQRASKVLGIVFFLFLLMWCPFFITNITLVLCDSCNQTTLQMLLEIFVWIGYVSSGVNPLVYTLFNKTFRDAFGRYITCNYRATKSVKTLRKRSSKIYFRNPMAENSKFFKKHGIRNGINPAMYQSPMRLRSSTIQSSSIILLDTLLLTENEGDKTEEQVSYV
T2 sequence (P28223 whole entry): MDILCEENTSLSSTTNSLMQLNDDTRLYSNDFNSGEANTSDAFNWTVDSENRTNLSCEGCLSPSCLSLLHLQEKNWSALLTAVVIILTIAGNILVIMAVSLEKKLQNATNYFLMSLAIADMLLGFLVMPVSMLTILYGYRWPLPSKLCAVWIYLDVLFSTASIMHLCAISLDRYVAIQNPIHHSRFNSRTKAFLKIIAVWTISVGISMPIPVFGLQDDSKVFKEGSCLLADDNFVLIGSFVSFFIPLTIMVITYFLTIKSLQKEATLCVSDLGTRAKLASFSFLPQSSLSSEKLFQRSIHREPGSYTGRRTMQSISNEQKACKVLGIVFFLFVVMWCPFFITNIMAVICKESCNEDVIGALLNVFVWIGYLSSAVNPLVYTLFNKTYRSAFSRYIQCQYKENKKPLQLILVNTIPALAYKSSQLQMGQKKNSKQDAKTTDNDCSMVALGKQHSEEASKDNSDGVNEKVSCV

| SMILES | Ki [1] | Ki [2] | ED50 (Rattus norvegicus [3]) | further results |
| --- | --- | --- | --- | --- |
| NCCc1c2c(cc3c1OCC3)OCC2 | 5.2 nM | 2300 nM | 1430 | – |
| CC(N)Cc1c2c(c(Br)c3c1OCC3)OCC2 (stereo unspecified) | 4.3 nM | 18 nM | 61 | Ki [4]: 0.48 nM; Ki [5]: 1.15 nM; Ki [6]: 10.7 nM; Ki [7]: 1.6 nM; Ki [8]: 2.28 nM; Ki [9]: 0.3 nM |
| NCCc1c2c(c(Br)c3c1OCC3)OCC2 | 0.8 nM | 34 nM | – | – |
| Cc1c2c(c(CC(C)N)c3c1OCC3)OCC2 (stereo unspecified) | – | – | 780 | – |
| COc1cc(Br)c2c(c1CC(C)N)CCO2 (stereo unspecified) | – | – | 570 | – |
| CC(N)Cc1c2c(cc3c1OCC3)OCC2 (stereo unspecified) | 29 nM | 2010 nM | 64000 | – |
| COc1cc(CC(C)N)c(OC)cc1Br (stereo unspecified) [BROLAMFETAMINE] | 6.1 nM | – | – | – |
| CCN(CC)C(=O)[C@@H]1C=C2c3cccc4[nH]cc(c34)C[C@H]2N(C)C1 [LYSERGIDE] | – | – | – | ED50 (Rattus norvegicus [10]): 40 µmol/kg |
